Experimental data reported in PubChem BioAssay AID624466 (The Scripps Research Institute Molecular Screening Center, 2012).
In all, about 360,000 compounds went through this assay and about 5,400 (1.5%) were called active. What follows is part of a selection rich in actives, with near analogues and random picks from the rest. Values without a mark were called inactive.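 How the source made its calls: active means inhibition above a per-plate cutoff, the mean inhibition of test compounds on that plate plus 3 SD (cut at about 49% in these data); inactive means the rest.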

These molecules were tested against Trace amine-associated receptor 1 (Homo sapiens) (UniProt Q96RJ0) (assay: human TAAR1 antagonists, primary screen, Fluo-8 calcium fluorescence, CHO RD-HGA16 cells (AID 624466;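 further: 0% = DMSO plus EC80 beta-PEA response and 100% = DMSO alone without agonist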)). Conditions: CHO RD-HGA16 TAAR1, Fluo-8 calcium fluorescence, antagonist; at 3 µM; stronger effect = higher value.
Trace amine-associated receptor 1 (Homo sapiens), sequence (Q96RJ0 whole entry, looked up): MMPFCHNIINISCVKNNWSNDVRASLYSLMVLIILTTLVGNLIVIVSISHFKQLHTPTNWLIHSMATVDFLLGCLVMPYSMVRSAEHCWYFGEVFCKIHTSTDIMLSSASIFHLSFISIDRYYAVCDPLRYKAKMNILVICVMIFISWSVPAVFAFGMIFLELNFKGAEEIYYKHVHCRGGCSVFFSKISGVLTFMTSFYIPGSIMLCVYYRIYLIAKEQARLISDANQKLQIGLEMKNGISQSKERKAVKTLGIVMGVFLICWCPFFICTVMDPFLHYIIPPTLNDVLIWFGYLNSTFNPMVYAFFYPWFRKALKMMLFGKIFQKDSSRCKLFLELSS
Outline: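 Assay system: CHO-derived RD-HGA16 cells stably expressing human TAAR1 plus Gα16. Timing: 140 s kinetic read after compound, 140 s after agonist. Technique: kinetic Fluo-8 calcium fluorescence measurement. Measure: % inhibition of agonist calcium response.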
In the case of `COC(=O)C1=C(C)N(Cc2cccc(C(F)(F)F)c2)C(=NCc2cccc(C(F)(F)F)c2)NC1c1ccccc1C(F)(F)F` (centres undefined), the inhibition is reported as -30.9%. For `Cc1noc(C)c1S(=O)(=O)N(CC(=O)Nc1ccc2c(c1)OCCO2)c1ccc(C(C)C)cc1`, the inhibition was 52.7% (active). With `COc1ccc(NC(=O)CNc2cc(S(=O)(=O)N3CCOCC3)ccc2N2CCOCC2)c(OC)c1` the inhibition was 14.2%. With `CCN1C(=O)C(CC(=O)Nc2cc(C)ccc2C)SC1=Nc1ccc(S(N)(=O)=O)cc1` (centres undefined) the inhibition was 6.51%. With `C[C@H](O)[C@@H]1C(=O)N2CCc3c([nH]c4ccccc34)[C@@H]2C[C@@H]1N(C)C(=O)Nc1ccc(F)cc1` the inhibition was -21.1%. In the case of `CCCCc1c(-c2ccc(Cl)cc2)ncn1CCc1ccccc1OC`, the inhibition is reported as 49.6% (active). `O=S(=O)(NCCc1ccccn1)c1cc(Cl)cc(Cl)c1O` gave an inhibition of -19.9%. `Cc1ccc(C2=CSC3=NS(=O)(=O)CCN23)cc1C` gave an inhibition of 10.5%. `O=C(Cn1c(N2CCN(C/C=C/c3ccccc3)CC2)nc2ccccc21)c1ccccc1` gave an inhibition of 10.7%. `Cc1nc(N2CCOCC2)c2c(C)c(C(=O)Nc3ccc(C(F)(F)F)cc3)sc2n1` gave an inhibition of 15.7%. For `Cc1ccc(NC(=O)C(=O)NCc2ccc(/C=N/NC(=O)c3c(C)nc4cc(C)ccn34)o2)cc1`, the inhibition was -9.86%. In the case of `COc1ccc(CNC(=O)COc2ccccc2C(=O)c2cnn(-c3ccccc3)c2)cc1OC`, the inhibition is reported as 54% (active). `COc1ccc(CN(C)C(=O)Cc2c[nH]c3ccccc23)c(OC)c1OC` showed an inhibition of 4.63%. In the case of `COc1ccc(OC)c(C(=O)NC2CCCc3c2cnn3-c2cc(C)cc(C)c2)c1` (centres undefined), the inhibition is reported as -17.8%. For `Cn1c(C(=O)N2CCC(C(N)=O)CC2)cc2c(=O)n(C)c3ccccc3c21`, the inhibition was -11.2%. `Cc1nc(SCC(=O)c2ccccc2)c([N+](=O)[O-])[nH]1` was tested, and the inhibition was 8.14%. With `S=C(Nc1cccc(Br)c1)N1CCn2cccc2C1c1cccnc1` (centres undefined) the inhibition was -5.72%. `CCCCc1c(-c2ccc(Br)cc2)ncn1CCc1ccccc1OC` showed an inhibition of 28.2%. For `COCOCCn1cc(CN2CCS(=O)(=O)N(Cc3ccc(-c4cccc(N(C)C)c4)cc3)C(CC(C)C)C2=O)nn1` (centres undefined), the inhibition was 1.52%. `CCCCNC(=O)C[C@@H]1C[C@@]2(C(=O)OC)CC(C)(C)CC=C2N(Cc2ccco2)C1=O` gave an inhibition of -0.44%. `COc1ccccc1OCCNC(=O)C(CCSC)NC(=O)COc1ccccc1` (centres undefined) gave an inhibition of -26.3%. `CC(C)Oc1cc(F)ccc1-c1cc(C(=O)Nc2cccc(Cl)c2)[nH]n1` was tested, and the inhibition was 42.5%. Work on `Cn1c(=O)n(C)c(=O)n(CC(=O)N2CCCCC2)c1=O` yielded an inhibition of -10.7%. `COc1cccc(NC(=O)CN(C)C(=O)c2cc(Cl)nc3ccccc23)c1` showed an inhibition of 18.8%. `CCCCn1c(SCC(=O)N2CCCC2=O)nc2cc(S(N)(=O)=O)ccc21` gave an inhibition of -16.1%. Molecule `c1ccc2c(c1)CCc1snnc1-2` has an inhibition of -2.49%. `Cc1cccc(C)c1NC(=O)CNC(=O)C1CCCC1` was tested, and the inhibition was 100% (active). In the case of `O=C(Nc1ccc(C2CC2(Cl)Cl)cc1)c1cccc([N+](=O)[O-])c1` (centres undefined), the inhibition is reported as 49.6% (active). For `CC(C)(C)C(=O)c1c(N)[nH]c(C(=O)c2ccccc2)c1-c1ccc(F)cc1`, the inhibition was 2.74%. Work on `CCOc1cc(N2CCOCC2)c(OCC)cc1NC(=O)C1=NN(c2cccc(C)c2)C(=O)CC1` yielded an inhibition of 44.9%. `COc1ccc(Cl)cc1NC(=O)CN(C)C(=O)c1cn(-c2ccccc2)nc1-c1cccs1` showed an inhibition of 12.7%. `CCCC[C@@H]1CN=C(N)N1CCc1cc(C(F)(F)F)cc(C(F)(F)F)c1` showed an inhibition of 0.75%. Work on `O=C(Nc1ccccc1)c1ccc2nsnc2c1` yielded an inhibition of -3.37%. In the case of `CCc1c(-c2ccc(F)cc2)ncn1Cc1cccc(-c2ccccc2)c1`, the inhibition is reported as 34.5%. Work on `COC(=O)[C@]12CCCCC=C1N(Cc1ccc3c(c1)OCO3)C(=O)[C@H](CC(=O)N1CCOCC1)C2` yielded an inhibition of 2.33%. For `CC(C)N(Cc1ccccc1)C(=O)COC(=O)c1ccccc1SCC(=O)N1CCCC1`, the inhibition was 64% (active). Work on `Cc1cc(OCC(=O)NC2CCN(C)CC2)ccc1[N+](=O)[O-]` yielded an inhibition of -21.6%. `CNS(=O)(=O)c1cccc(C(=O)OCC(=O)N2c3ccccc3NC(=O)C2(C)C)c1` showed an inhibition of 0.12%. Molecule `Cc1ccc(CNC(=O)c2cc(-c3ccccc3C)n(CC3CC(c4cccc([N+](=O)[O-])c4)=NO3)n2)cc1` (centres undefined) has an inhibition of 7.96%. Molecule `CCC(=O)N1Cc2cc(C(=O)NCc3cccc(F)c3)nc(-c3cccc(C4=CCCC4)c3)c2[C@H]1CCO` has an inhibition of -2.34%. With `CC1(C(=O)Nc2ccc3c(c2)OCCO3)CSCC(=O)N1CCOc1ccccc1` (centres undefined) the inhibition was -7.49%. `Cc1ccc(C2NC(C(=O)O)CS2)cc1` (centres undefined) gave an inhibition of -13.1%. `O=C(NCCCc1ccccc1)C1CCC(=O)N(CCc2ccc(Cl)cc2)C1` (centres undefined) was tested, and the inhibition was 2.14%. Molecule `CC(C)c1cccc(-c2csc(C(O)c3ccccc3)n2)c1` (centres undefined) has an inhibition of 17.5%. Work on `Brc1ccc(COCCc2cn(Cc3ccccc3)c3ccccc23)cc1` yielded an inhibition of -22%. For `O=C(COC(=O)C12CC3CC(CC(O)(C3)C1)C2)NC12CC3CC(CC(C3)C1)C2`, the inhibition was -12.3%. In the case of `O=C(N/C(=C\c1ccc([N+](=O)[O-])cc1)C(=O)N1CCCCC1)c1ccco1`, the inhibition is reported as 9.56%. `CCC(C(=O)NC(C)(C)C)n1c(-c2ccccc2)nc2ccccc21` (centres undefined) was tested, and the inhibition was -9.33%. Work on `CCOc1ccc(NC(=O)CN(C)C(=O)c2c(C)noc2C)cc1OCC` yielded an inhibition of -17.5%. For `COc1ccccc1NS(=O)(=O)c1ccc(C(=O)N2CCN(c3ccccc3O)CC2)cc1`, the inhibition was 58.1% (active). In the case of `CC(C)(C)SCCNC(=O)c1cccc([N+](=O)[O-])c1`, the inhibition is reported as -20.6%. For `COc1ccc(S(=O)(=O)N(CC(=O)N/N=C/c2ccc(C(=O)O)cc2)Cc2ccccc2)cc1OC`, the inhibition was -28.3%. Work on `O=C(O)c1ccccc1-c1ccccc1C(=O)Nc1nccs1` yielded an inhibition of -18.3%. For `CC(=O)N1Cc2cc(C(=O)NCc3cccc(F)c3)nc(-c3cccc(C4=CCCCC4)c3)c2[C@H]1CCO`, the inhibition was 18.2%. In the case of `Cc1ccc(C)c(S(=O)(=O)N2CCN(c3ncnc4sccc34)CC2)c1`, the inhibition is reported as 65.3% (active). Molecule `Cn1cccc1C(=O)NNC(=O)COc1ccc(Br)cc1` has an inhibition of 8.71%. For `CCOc1ccc2[nH]c(=O)c(CN(CCCO)S(=O)(=O)c3ccc(F)cc3)cc2c1`, the inhibition was 28.9%. With `O=C(CCNC(=O)Cn1ccc2ccccc2c1=O)NCCC1=CCCCC1` the inhibition was -24.7%. `CC(C)(C)OC(=O)N1CCC(NC(=O)c2[nH]cnc2C(=O)N[C@@H](Cc2ccccc2)C(=O)OCc2ccccc2)CC1` was tested, and the inhibition was 35.6%. With `CCCC(C)NC(=O)C1CCN(C(=O)C2CC(=O)N(c3ccc(C)cc3)C2)CC1` (centres undefined) the inhibition was 3.73%. With `CC1(C)CC(=O)C2=C(C1)Nc1cc(C(=O)c3ccccc3)ccc1NC2c1ccccn1` (centres undefined) the inhibition was -12.4%. In the case of `Cc1ccc(NC(=O)CN(C)C(=O)Cn2nnc(-c3ccccc3)n2)cc1`, the inhibition is reported as -1.85%. For `COc1ccc2[nH]cc(CCN3C(=O)c4ccc(C(=O)O)cc4C3=O)c2c1`, the inhibition was -11.2%. With `CC(C)c1ccc(C=NNc2ccc([N+](=O)[O-])cn2)cc1` the inhibition was 17.1%. Work on `CC(C)c1ccc(NC(=O)Cn2ncc3ccccc32)cc1` yielded an inhibition of -7.65%. In the case of `Cc1ccc(CC2CC(=O)N(c3cc(C)ccc3C)C2=O)cc1` (centres undefined), the inhibition is reported as -18.2%. `C=CC[C@@H](Cc1ccc(F)cc1)C(=O)OC[C@H]1CCCN1C(=O)[C@H](CC=C)CC(=O)N(CCO)Cc1ccccc1` showed an inhibition of 39.6%. For `Cc1cc(C)c2cc(C#N)c(N3CCNCC3)nc2c1`, the inhibition was 76.6% (active). `Nc1c(C(=O)Nc2ccc3c(c2)OCCO3)nnn1Cc1ccccc1` showed an inhibition of 10.6%. `COc1ccc(CCNC(=O)c2ccc(CS(=O)(=O)c3ccc(Br)cc3)o2)cc1OC` was tested, and the inhibition was 77.3% (active). `O=C(Nc1ccc(S(=O)(=O)N2CCCCCC2)cc1)c1c(F)cccc1F` was tested, and the inhibition was -11.6%. `CN(C)S(=O)(=O)c1ccc(C(=O)NCCN=C2NS(=O)(=O)c3ccccc32)cc1` was tested, and the inhibition was -8.85%. For `COc1ccc2sc(-c3ccc(S(C)(=O)=O)cc3)c(-c3ccc(C(N)=O)cc3)c2c1`, the inhibition was 50.5% (active). For `COCOCCn1cc(CN2CCS(=O)(=O)N(Cc3ccc(-c4ccccc4)cc3)C(CC(C)C)C2=O)nn1` (centres undefined), the inhibition was 54.1% (active). With `COc1ccc(C(=O)NNC(=S)NC(=O)c2ccccc2)cc1` the inhibition was 66.3% (active). Work on `O=C1NC[C@H](Cc2ccc(O)cc2)N(C[C@H]2CCCN2C[C@H](Cc2ccccc2)N2C[C@H](Cc3ccccc3)N(CCc3ccccc3)C(=O)C2=O)C1=O` yielded an inhibition of -19.2%. `Cc1nc2c(OCc3ccc(Cl)cc3Cl)cccn2c1N(C)CC1CC1` showed an inhibition of 16.7%. With `Cc1nn(-c2ccccc2)c(C)c1NC(=O)COC(=O)c1cc(Cl)ccc1O` the inhibition was 68.3% (active). `COc1ccc(Cl)cc1N(CC(=O)N/N=C/c1ccc(OCC(N)=O)cc1)S(C)(=O)=O` was tested, and the inhibition was 6.35%. With `CC(C)c1c(C(=O)N/N=C/c2ccccc2C(=O)O)nnn1-c1nonc1N` the inhibition was -11.8%. Molecule `CCOc1ccc(NC(=O)N2CCN(CC)CC2)cc1` has an inhibition of 13.8%. In the case of `CC(=O)n1cc([C@H]2C=C(C(=O)N3CCOCC3)O[C@@H](OCc3ccc(CO)cc3)C2)c2ccccc21`, the inhibition is reported as 51.8% (active). In the case of `CCN(CC)c1ccc2oc(=O)c(C)nc2c1`, the inhibition is reported as 49.8% (active). With `COc1ccc(S(=O)(=O)N2CCCC(C(=O)Nc3ccc(NC(=O)c4ccccn4)cc3)C2)cc1` (centres undefined) the inhibition was 63% (active).
